Assay results published in ChEMBL document CHEMBL4007477, “Novel 2-phenyl-4,5,6,7-tetrahydro[b]benzothiophene analogues as selective COX-2 inhibitors: Design, synthesis, anti-inflammatory evaluation, and molecular docking studies” (Bioorg Med Chem Lett, 2017).

What was measured:
[1] = target: T1, COX1 (Prostaglandin G/H synthase 1) (Ovis aries, UniProt P05979); experiment: Inhibition of ovine COX1 at 60 uM using arachidonic acid as substrate preincubated for 5 mins followed by substrate addition measured after 2 mins by ADHP probe-based fluorescence assay relative to control; details: sheep, ovine COX1 enzyme
T1 sequence (P05979 whole entry): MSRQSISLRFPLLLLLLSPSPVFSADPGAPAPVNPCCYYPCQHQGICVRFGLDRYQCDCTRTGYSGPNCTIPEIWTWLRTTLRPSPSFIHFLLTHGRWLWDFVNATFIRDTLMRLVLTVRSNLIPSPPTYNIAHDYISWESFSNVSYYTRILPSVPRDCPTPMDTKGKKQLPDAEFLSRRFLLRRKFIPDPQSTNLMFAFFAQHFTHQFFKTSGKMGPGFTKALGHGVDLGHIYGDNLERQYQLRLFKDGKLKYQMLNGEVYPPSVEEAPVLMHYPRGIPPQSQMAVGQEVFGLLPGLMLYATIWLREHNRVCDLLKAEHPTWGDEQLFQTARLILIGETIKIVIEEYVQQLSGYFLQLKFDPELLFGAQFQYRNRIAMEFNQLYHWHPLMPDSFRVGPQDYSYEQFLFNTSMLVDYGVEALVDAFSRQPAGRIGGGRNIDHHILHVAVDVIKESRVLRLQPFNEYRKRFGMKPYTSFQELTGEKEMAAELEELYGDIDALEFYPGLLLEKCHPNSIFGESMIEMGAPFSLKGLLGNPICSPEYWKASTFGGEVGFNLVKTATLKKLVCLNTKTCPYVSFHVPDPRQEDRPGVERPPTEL

[2] = target: T2, Prostaglandin G/H synthase 2 (Homo sapiens) (UniProt P35354); details: at 60 µM
T2 sequence (whole entry): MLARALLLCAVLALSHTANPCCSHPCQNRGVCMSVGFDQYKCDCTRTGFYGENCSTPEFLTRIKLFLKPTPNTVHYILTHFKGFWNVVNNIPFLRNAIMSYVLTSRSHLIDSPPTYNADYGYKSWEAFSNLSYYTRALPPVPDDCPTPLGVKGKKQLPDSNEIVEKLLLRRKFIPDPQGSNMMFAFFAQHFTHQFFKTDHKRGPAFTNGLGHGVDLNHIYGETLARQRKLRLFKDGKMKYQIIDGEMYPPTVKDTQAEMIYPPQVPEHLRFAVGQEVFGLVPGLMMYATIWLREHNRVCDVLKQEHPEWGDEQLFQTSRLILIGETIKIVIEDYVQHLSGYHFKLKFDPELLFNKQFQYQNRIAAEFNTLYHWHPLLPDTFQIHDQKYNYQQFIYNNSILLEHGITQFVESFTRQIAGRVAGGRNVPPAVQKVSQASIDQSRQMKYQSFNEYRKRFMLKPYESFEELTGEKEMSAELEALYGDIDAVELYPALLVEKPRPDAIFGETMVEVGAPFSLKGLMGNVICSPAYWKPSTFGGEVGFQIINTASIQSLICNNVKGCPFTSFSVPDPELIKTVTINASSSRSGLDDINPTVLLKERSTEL

[3] = system: Rattus norvegicus; experiment: Antiinflammatory activity in carrageenan-induced Wistar rat paw edema model assessed as rise in paw volume at 150 ug/kg administered 1 hr followed by carrageenan challenge measured at 60 mins by plethysmometer (reference value: 52.8%); format: functional
[4] = system: Rattus norvegicus; experiment: Antiinflammatory activity in carrageenan-induced Wistar rat paw edema model assessed as rise in paw volume at 150 ug/kg administered 1 hr followed by carrageenan challenge measured at 360 mins by plethysmometer (reference value: 49.3%); format: functional
[5] = system: Rattus norvegicus; experiment: Antiinflammatory activity in carrageenan-induced Wistar rat paw edema model assessed as rise in paw volume at 150 ug/kg administered 1 hr followed by carrageenan challenge measured at 180 mins by plethysmometer (reference value: 60.1%); format: functional
[6] = system: Rattus norvegicus; experiment: Antiinflammatory activity in carrageenan-induced Wistar rat paw edema model assessed as rise in paw volume at 150 ug/kg administered 1 hr followed by carrageenan challenge measured at 30 mins by plethysmometer (reference value: 49.5%); format: functional
[7] = Cytotoxicity against mouse RAW264.7 cells assessed as cell viability at 80 uM after 24 hrs by MTT assay relative to control; format: cell-based; details: read-out: Activity
Method in brief: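 MTT viability in RAW 264.7 cells after 24 h exposure to 5, 10, 20, 40, 80 and 160 µM compound.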

[8] = Selectivity index, ratio of IC50 for ovine COX1 to IC50 for human recombinant COX2
Method in brief: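 Selectivity index computed as COX-1 IC₅₀ / COX-2 IC₅₀, using ovine COX-1 and human recombinant COX-2. Each IC₅₀ is a mean of two determinations.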

[9] = target: T3, Prostaglandin G/H synthase 2 (Homo sapiens, UniProt P35354); experiment: Inhibition of human recombinant COX2 using arachidonic acid as substrate preincubated for 5 mins followed by substrate addition measured after 2 mins by ADHP probe-based fluorescence assay
T3 sequence (P35354 whole entry): T2 sequence (whole entry)

[10] = target: T4, Prostaglandin G/H synthase 1 (Ovis aries, UniProt P05979); experiment: Inhibition of ovine COX1 using arachidonic acid as substrate preincubated for 5 mins followed by substrate addition measured after 2 mins by ADHP probe-based fluorescence assay
T4 sequence (P05979 whole entry): T1 sequence (P05979 whole entry)

Structure (SMILES)	inhibition at 2 min, 60 µM [1] [%]	inhibition [2] [%]	IC50 [9] [µM]	IC50 [10] [µM]	Activity [3] [%]	Activity [4] [%]	Activity [5] [%]	Activity [6] [%]	viability at 24 h, 80 µM [7] [%]	Ratio IC50 [8]
O=Cc1ccc(OC(=O)c2c(-c3ccccc3)sc3c2CCCC3)cc1	11.6	10.7	–	–	–	–	–	–	–	–
O=C(Oc1ccc([N+](=O)[O-])cc1)c1c(-c2ccccc2)sc2c1CCCC2	19.3	16.5	–	–	–	–	–	–	–	–
COC(=O)Cc1ccc(OC(=O)c2c(-c3ccccc3)sc3c2CCCC3)cc1	7.81	15	–	–	–	–	–	–	–	–
CC(C)(C)c1ccc(OC(=O)c2c(-c3ccccc3)sc3c2CCCC3)cc1	8.1	3.1	–	–	–	–	–	–	–	–
Cc1ccc(-c2cc(C(F)(F)F)nn2-c2ccc(S(N)(=O)=O)cc2)cc1 [CELECOXIB]	–	–	–	–	16.2	26.6	19.7	5.8	33.9	–
CC(=O)Nc1ccc(OC(=O)c2c(-c3ccccc3)sc3c2CCCC3)cc1	36.8	75.7	1.4	68.8	30.2	37	27	10.6	41.3	48.8
COC(=O)c1ccc(OC(=O)c2c(-c3ccccc3)sc3c2CCCC3)cc1	68.9	56.5	–	–	–	–	–	–	–	–
CC(=O)c1cccc(OC(=O)c2c(-c3ccccc3)sc3c2CCCC3)c1	73.5	93.5	0.31	29.6	30.8	30.3	30.5	28.9	64.5	92.7
NC(=O)Cc1ccc(OC(=O)c2c(-c3ccccc3)sc3c2CCCC3)cc1	1.43	38.3	–	–	–	–	–	–	–	–
O=C(Oc1ccccc1)c1c(-c2ccccc2)sc2c1CCCC2	47.1	97.6	0.33	61.2	30.2	37	27	10.6	50.8	184
NS(=O)(=O)c1ccc(OC(=O)c2c(-c3ccccc3)sc3c2CCCC3)cc1	69.3	89.4	0.67	37	21.6	31.3	21.1	21.4	83.7	54.7

Now from value to compound, other results behind:

inhibition at 2 min, 60 µM [1] [%]	inhibition [2] [%]	IC50 [9] [µM]	IC50 [10] [µM]	Structure (SMILES)	Activity [3] [%]	Activity [4] [%]	Activity [5] [%]	Activity [6] [%]	viability at 24 h, 80 µM [7] [%]	Ratio IC50 [8]
76	83.7	–	–	N#Cc1ccc(OC(=O)c2c(-c3ccccc3)sc3c2CCCC3)cc1	22	28.5	21.4	13.6	–	–
72.4	36.8	–	–	O=C(Oc1ccc(Cl)cc1)c1c(-c2ccccc2)sc2c1CCCC2	–	–	–	–	–	–
10.7	41	–	–	COc1ccc(OC(=O)c2c(-c3ccccc3)sc3c2CCCC3)cc1	–	–	–	–	–	–
64	47.2	–	–	Cc1ccc(OC(=O)c2c(-c3ccccc3)sc3c2CCCC3)cc1	–	–	–	–	–	–
35.5	18.5	–	–	O=C(Oc1ccc(Br)cc1)c1c(-c2ccccc2)sc2c1CCCC2	–	–	–	–	–	–
88.3	32.3	–	–	Nc1ccc(OC(=O)c2c(-c3ccccc3)sc3c2CCCC3)cc1	33.1	39.9	44.9	29	–	–
10.3	8.04	–	–	CC(=O)c1ccc(OC(=O)c2c(-c3ccccc3)sc3c2CCCC3)cc1	37.1	54.2	55.2	24.7	–	–
